Source: ChEMBL document CHEMBL4184227, “Surrogating and redirection of pyrazolo[1,5-a]pyrimidin-7(4H)-one core, a novel class of potent and selective DPP-4 inhibitors” (Bioorg Med Chem, 2018)

Legend:
Dipeptidyl peptidase 9 = Dipeptidyl peptidase 9 (Homo sapiens, UniProt Q86TI2); test: Inhibition of recombinant human DPP9 using H-Gly-Pro-AMC as substrate measured after 10 mins by fluorescence assay
How it was run: (§1)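 Recombinant human DPP-8 or DPP-9 in 100 mM Tris-HCl, 100 mM NaCl, pH 7.8 was combined with inhibitor and H-Gly-Pro-AMC substrate (303 final). The mixture was incubated at 37 °C for 10 min, then fluorescence was read at ex 380/em 460 nm; values are means of three experiments.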

Dipeptidyl peptidase 8 = Dipeptidyl peptidase 8 (Homo sapiens, UniProt Q6V1X1); test: Inhibition of recombinant human DPP8 using H-Gly-Pro-AMC as substrate measured after 10 mins by fluorescence assay; how it was run: as §1
Mus musculus [1] = species: Mus musculus; test: animal or person; conditions: C57BL/6, ip, read-out: MED
[2] = Cytotoxicity against human HepG2 cells assessed as cell viability at 100 uM after 48 hrs by MTT assay relative to control; type: cell-based; conditions: read-out: Activity
How it was run: (§2)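 HepG2 cells in DMEM were exposed to compound in DMSO at 1–100 μM final, or DMSO alone as negative control, for 48 h. MTT (5 mg/ml, 20 µL) was then added for 6 h, the supernatant removed and the formazan dissolved in DMSO. Absorbance was read at 490 nm; viability is expressed versus control; mean ± SD, n=3.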

HepG2 [3] = test: Cytotoxicity against human HepG2 cells assessed as reduction in cell viability after 48 hrs by MTT assay; type: cell-based; conditions: hepg2, 48 h; how it was run: as §2
Mus musculus [4] = test: Antidiabetic activity in ip dosed C57BL/6 mouse as reduction in blood glucose level administered as single dose pretreated for 30 mins followed by dextrose-challenge measured up to 2 hrs by IPGTT; type: functional, organism-based
How it was run: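 Diabetic male mice (strain given as C57BL/6 and as BALB/c) received a single intraperitoneal dose of 1, 5 or 10 mg/kg, or saline as control, 30 min before an injected dextrose challenge (2 g/kg). Blood glucose was read at 0, 0.5, 1, 1.5 and 2 h, and glucose AUC was computed over 0–120 min; mean ± SD, n = 4.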

HepG2 [5] = test: Cytotoxicity against human HepG2 cells assessed as reduction in cell viability at 100 uM after 48 hrs by MTT assay; type: cell-based; conditions: hepg2, 48 h; how it was run: as §2

Sequence of Dipeptidyl peptidase 8 (Q6V1X1 whole entry): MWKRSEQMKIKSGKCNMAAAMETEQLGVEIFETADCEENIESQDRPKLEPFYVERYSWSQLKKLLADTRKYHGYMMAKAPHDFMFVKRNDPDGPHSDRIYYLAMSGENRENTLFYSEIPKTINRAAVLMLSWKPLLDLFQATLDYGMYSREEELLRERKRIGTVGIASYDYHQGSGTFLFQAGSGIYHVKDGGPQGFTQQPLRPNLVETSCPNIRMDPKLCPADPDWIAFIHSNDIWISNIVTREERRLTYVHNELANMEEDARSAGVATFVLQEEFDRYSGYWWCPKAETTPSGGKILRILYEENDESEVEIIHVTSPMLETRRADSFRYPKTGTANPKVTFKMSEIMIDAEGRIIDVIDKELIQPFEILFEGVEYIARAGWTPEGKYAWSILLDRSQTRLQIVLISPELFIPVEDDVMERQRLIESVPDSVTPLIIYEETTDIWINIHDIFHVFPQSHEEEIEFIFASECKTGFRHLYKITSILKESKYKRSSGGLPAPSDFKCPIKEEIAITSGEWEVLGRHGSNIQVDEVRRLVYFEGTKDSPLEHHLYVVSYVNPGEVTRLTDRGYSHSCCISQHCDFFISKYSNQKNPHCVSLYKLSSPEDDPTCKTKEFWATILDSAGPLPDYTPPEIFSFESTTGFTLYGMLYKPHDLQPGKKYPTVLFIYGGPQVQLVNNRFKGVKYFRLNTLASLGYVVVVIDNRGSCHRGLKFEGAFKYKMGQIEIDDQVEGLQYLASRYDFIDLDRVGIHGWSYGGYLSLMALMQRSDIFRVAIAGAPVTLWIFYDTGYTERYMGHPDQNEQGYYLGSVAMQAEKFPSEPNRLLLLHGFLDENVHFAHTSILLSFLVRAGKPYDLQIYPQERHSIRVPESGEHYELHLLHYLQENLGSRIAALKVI
Sequence of Dipeptidyl peptidase 9 (Q86TI2 whole entry): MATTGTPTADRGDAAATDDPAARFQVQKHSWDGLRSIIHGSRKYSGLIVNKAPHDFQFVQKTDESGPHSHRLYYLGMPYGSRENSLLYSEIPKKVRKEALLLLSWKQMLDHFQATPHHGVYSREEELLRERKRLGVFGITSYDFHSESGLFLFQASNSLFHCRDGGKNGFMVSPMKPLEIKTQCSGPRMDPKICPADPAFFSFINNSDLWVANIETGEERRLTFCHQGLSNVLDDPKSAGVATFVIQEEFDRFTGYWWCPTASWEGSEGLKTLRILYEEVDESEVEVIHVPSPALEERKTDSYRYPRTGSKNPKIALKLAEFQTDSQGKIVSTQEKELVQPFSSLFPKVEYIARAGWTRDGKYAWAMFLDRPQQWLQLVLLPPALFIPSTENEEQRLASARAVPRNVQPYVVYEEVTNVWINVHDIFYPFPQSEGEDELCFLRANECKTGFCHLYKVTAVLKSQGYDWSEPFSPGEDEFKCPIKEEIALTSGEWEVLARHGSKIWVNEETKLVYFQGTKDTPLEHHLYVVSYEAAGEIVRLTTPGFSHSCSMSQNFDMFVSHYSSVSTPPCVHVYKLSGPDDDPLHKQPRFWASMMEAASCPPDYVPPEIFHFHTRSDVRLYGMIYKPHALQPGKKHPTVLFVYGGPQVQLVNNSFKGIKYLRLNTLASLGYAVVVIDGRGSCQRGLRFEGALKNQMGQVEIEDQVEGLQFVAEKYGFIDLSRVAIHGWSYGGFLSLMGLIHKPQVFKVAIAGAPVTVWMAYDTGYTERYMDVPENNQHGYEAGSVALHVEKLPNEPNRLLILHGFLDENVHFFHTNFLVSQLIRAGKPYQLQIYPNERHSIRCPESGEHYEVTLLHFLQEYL

In the case of Cc1ccc(Cn2c(N3CCNCC3)cc(=O)n3nccc23)cc1, the IC50 (Dipeptidyl peptidase 9) is reported as over 100 µM and the IC50 (Dipeptidyl peptidase 8) is reported as over 100 µM.

Compound N#Cc1ccccc1Cn1c(N2CCC[C@@H](N)C2)cc(=O)n2nccc12 has an IC50 (Dipeptidyl peptidase 9) of over 100 µM and an IC50 (Dipeptidyl peptidase 8) of over 100 µM.

In the case of N#Cc1ccccc1Cn1c(N2CCNCC2)cc(=O)n2nccc12, the minimal effective dose (Mus musculus [1]) is reported as 1 mg/kg, the IC50 (Dipeptidyl peptidase 9) is reported as over 100 µM and the viability at 48 h, 100 µM [2] is reported as over 60%. For the same compound, the Activity (HepG2 [3]) was “Dose-dependent effect”, the Activity (Mus musculus [4]) was “Dose-dependent effect” and the IC50 (Dipeptidyl peptidase 8) was over 100 µM.

Cc1ccc(Cn2c(N3CCC[C@@H](N)C3)cc(=O)n3nccc23)cc1 showed an IC50 (Dipeptidyl peptidase 9) of over 100 µM and an IC50 (Dipeptidyl peptidase 8) of over 100 µM.

In the case of N#Cc1ccccc1Cc1c(Cl)nc2ccnn2c1N1CCC[C@@H](N)C1, the IC50 (Dipeptidyl peptidase 9) is reported as over 100 µM, the Activity (HepG2 [5]) is reported as “Toxic” and the Activity (HepG2 [3]) is reported as “Dose-dependent effect”. For the same compound, the IC50 (Dipeptidyl peptidase 8) was over 100 µM.

In the case of O=c1cc(N2CCNCC2)n(Cc2ccccc2[N+](=O)[O-])c2ccnn12, the IC50 (Dipeptidyl peptidase 9) is reported as over 100 µM and the IC50 (Dipeptidyl peptidase 8) is reported as over 100 µM.

O=c1cc(N2CCNCC2)n(Cc2ccccc2)c2ccnn12 gave an IC50 (Dipeptidyl peptidase 9) of over 100 µM and an IC50 (Dipeptidyl peptidase 8) of over 100 µM.
